Source: PubChem BioAssay
Compounds with a hit are over-represented: about 1.8% of the library has one in this group of screens.
Beta2AR agonist – activates human beta-2 adrenergic receptor causing internalization. AID 504454. response, % (no concentration beside the values). Am2.2-beta2AR cells, FAP receptor internalization, flow cytometry. hit rate 0.43% among 340,000;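 active = response above a set limit, near 3 SD of response in nonfluorescent compounds, cut at about 42% in these data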
APJ antagonist – antagonists of human APJ apelin receptor. P35414. CHO-K1 APJ beta-arrestin complementation, luminescence. inhibition, % at 20 µM. hit rate 0.32% among 330,000. AID 2521;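 active = inhibition above about 40% at 20 µM, limit read from the data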;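 note: cells challenged with 10 nM apelin-13 agonist together with compound; plate controls were apelin-13 plus DMSO wells for no effect and DMSO wells lacking apelin-13 for full effect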
EBI2 block – blocks human EBI2 receptor beta-arrestin signaling. P32249. hit rate 0.81% among 360,000. EBI2 beta-arrestin recruitment, luminescence, 7a,25-OHC stimulated. inhibition, % at 5 µM; in the data active = inhibition above about 38%;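 note: enzyme fragment complementation signal reports receptor beta-arrestin coupling in cells; 0% = agonist plus DMSO wells and 100% = wells without agonist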
Target sequence (P32249 whole entry, looked up, the tested form may be a part): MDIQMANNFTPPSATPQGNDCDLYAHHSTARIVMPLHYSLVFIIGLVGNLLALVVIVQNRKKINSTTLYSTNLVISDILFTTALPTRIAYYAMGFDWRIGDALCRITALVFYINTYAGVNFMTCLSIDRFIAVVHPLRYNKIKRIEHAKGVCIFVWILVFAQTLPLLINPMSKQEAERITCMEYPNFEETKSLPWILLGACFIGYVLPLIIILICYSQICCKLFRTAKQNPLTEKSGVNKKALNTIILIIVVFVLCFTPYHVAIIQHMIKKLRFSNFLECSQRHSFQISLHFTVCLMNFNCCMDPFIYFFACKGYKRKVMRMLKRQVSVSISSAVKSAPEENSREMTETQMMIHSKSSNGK
APJ agonist – activates the human apelin receptor APJ; P35414; CHO-K1 APJ PathHunter beta-arrestin, luminescence; 0% DMSO wells, 100% apelin; activation, % at 20 µM; hit rate 0.11% among 330,000; AID 2520;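 active = activation more than six SD over the plate average, tested at 20 µM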;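 note: 0% = DMSO alone and 100% = apelin-13 at 10 nM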
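Incubation: overnight seeding, 90 min compound at 25 °C, 1 h detection; test system: PathHunter CHO-K1 APJ (AGTRL-1) beta-arrestin reporter cells; amount: 1000 cells/well; doses: one dose, 20 µM compound, 1% DMSO; measured by: beta-gal luminescence; measure: agonist-driven arrestin binding to APJ; benchmarks: negative DMSO alone, positive Apelin-13 at 10 nM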
CCR6 antag – blocks CCL20-driven beta-arrestin recruitment at human CCR6; P51684; CHO-K1 CCR6 PathHunter beta-arrestin, luminescence, CCL20-stimulated; inhibition, % at 20 µM; hit rate 0.49% among 340,000; AID 493098;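 active = compounds whose inhibition of the agonist-driven luminescence signal at 20 µM reaches about 50%, limit read from the data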;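 note: cells stimulated with CCL20 at 14 nM final; plate controls were DMSO with CCL20 for no effect and DMSO without agonist for full effect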
CXCR6 block – inhibitors of human CXCR6 receptor; CHO-K1 PathHunter CXCR6 beta-arrestin, luminescence; inhibition, % at 20 µM; hit rate 0.36% among 360,000; AID 602244; in the data active = inhibition above about 34%, passing the limit was not always enough;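 note: antagonist mode with CXCL16 agonist at 10 nM final; 0% = 10 nM CXCL16 with DMSO and 100% = unstimulated wells without agonist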
Target sequence (O00574 whole entry, looked up): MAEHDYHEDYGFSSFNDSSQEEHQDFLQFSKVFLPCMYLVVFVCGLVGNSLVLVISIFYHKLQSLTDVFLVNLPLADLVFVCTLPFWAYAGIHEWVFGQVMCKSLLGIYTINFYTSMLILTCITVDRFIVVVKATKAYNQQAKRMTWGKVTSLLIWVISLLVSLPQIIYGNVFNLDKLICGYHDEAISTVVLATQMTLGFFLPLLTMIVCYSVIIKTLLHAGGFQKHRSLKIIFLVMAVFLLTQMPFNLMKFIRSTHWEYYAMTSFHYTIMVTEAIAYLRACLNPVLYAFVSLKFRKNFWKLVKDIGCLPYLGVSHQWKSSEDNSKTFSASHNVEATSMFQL
An asterisk follows results filed as active; . = no result shown.

SMILES	Beta2AR agonist	APJ antagonist	EBI2 block	APJ agonist	CCR6 antag	CXCR6 block
COc1ccccc1NCC(O)Cn1c2ccccc2c2ccccc21 (centres undefined)	2.3	0.3	10.4	2.9	12.6	1.0
N#Cc1ccc(-c2cccnc2)nc1SCC(=O)c1ccccc1	-78.9	-21.0	39.6*	0.1	10.3	6.7
Cc1nnc(SC(C)C(=O)Nc2ccc(N3CCOCC3)cc2)n1Cc1ccccc1 (centres undefined)	3.7	17.8	-15.4	-4.9	6.9	2.1
Cc1csc(N/N=C/c2ccccn2)n1	9.2	12.4	0.0	-1.0	60.3*	22.8
Cc1cccc(Nc2c(O)nc[nH]c2=O)c1	1.1	.	-1.4	.	6.9	-0.3
COc1ccc(/C=C2\CN(Cc3ccccc3)C/C(=C\c3ccc(OC)c(O)c3)C2=O)cc1O	33.1	11.1	-7.1	1.6	19.5	51.6*
CC1(C(=O)NCc2ccccc2)CCC(=O)N1C1CCN(Cc2ccccc2)CC1 (centres undefined)	.	.	3.5	.	.	10.1
Cc1ccc(S(=O)(=O)N[C@@H](Cc2ccccc2)C(=O)CCl)cc1	53.5*	10.7	0.9	4.2	18.6	10.3
CCOC(=O)COc1ccc(/C=C/[N+](=O)[O-])c(OCC(=O)OCC)c1	53.6*	6.3	9.7	6.2	54.6*	35.7
NS(=O)(=O)c1ccc(N=Nc2c(-c3ccccc3)[nH]n(-c3nc(-c4ccccc4)cs3)c2=O)cc1	1.1	32.4	2.3	-2.1	49.2	43.7*
COc1ccc(CN2CN(c3ccc(Cl)cc3)C(=O)N(n3cnnc3)C2)cc1	-2.5	24.3	-3.9	-5.0	-16.0	44.3*
CC(C)c1cccc(C2=CC(=O)C[C@H](c3ccc(F)cc3)C2)c1	-4.8	0.8	18.1	-5.3	19.9	2.2
CCN1/C(=C2\C(=O)N(C)C(=S)N2C)C=Cc2ccccc21	6.2	20.4	-3.7	-5.4	12.5	3.8
CCOC(=O)N=Nc1c2ccccc2c2nc3no[nH]c3nc12	26.3	12.7	-5.1	-3.6	46.2	35.5*
CC1CCCCC1NC(=S)Nc1ccc(SC(F)F)cc1 (centres undefined)	-2.2	-2.0	13.8	3.0	0.8	-25.4
CC(=O)n1cc(N(C(=O)CCl)c2ccc([N+](=O)[O-])cc2)c2ccccc21	61.5*	-1.8	8.0	1.6	2.0	12.1
Cc1cccc(C)c1NC(=O)C1(C)CSCC(=O)N1Cc1ccco1 (centres undefined)	.	.	4.2	.	.	.
SC(COCc1ccccc1)CN1CCN(Cc2ccc3c(c2)OCO3)CC1 (centres undefined)	0.8	-9.0	9.8	-2.8	63.5*	26.0
COc1ccc(C2=C(SC)CC2=NC(C)(C)C)cc1	1.9	.	1.0	.	1.3	2.5
O=C(CCCCO)CCCCCCCC[C@H]1N[C@H](CO)[C@H](O)[C@@H]1O[C@@H]1O[C@H](CO)[C@@H](O)[C@H](O)[C@H]1O	3.7	-11.9	-3.8	-0.1	7.2	-1.7
COc1ccc(C(=O)N2CCN(c3ccc(C)cc3)CC2)cc1OC	10.4	-9.4	16.9	0.5	-9.0	2.0
O=C1Nc2ccc(Br)cc2C1=C1CCCCC1	-9.4	-4.5	-8.8	1.3	-4.4	-2.0
COc1ccc(CNC(=O)O[C@H]2C[C@@H]3C(=O)N(c4ccccc4)C(=O)[C@@H]3[C@@H]3CN(S(=O)(=O)c4ccc(C)cc4)C[C@]23O)cc1OC	.	.	-5.7	.	.	-0.2
Cc1cccnc1NC(=O)CNC(=O)COc1ccccc1	2.4	10.0	-4.4	-6.3	0.3	-3.9
COc1ccc(S(=O)(=O)N2CCOCC2)cc1NC(=O)[C@@H]1CCCN1C(=O)c1cccs1	-2.1	2.0	-6.7	-2.0	96.1*	0.6
SMILES	Beta2AR agonist	APJ antagonist	EBI2 block	APJ agonist	CCR6 antag	CXCR6 block
CS(=O)(=O)c1ccc(-n2nnc3ccccc32)c([N+](=O)[O-])c1	-2.7	-34.9	-3.5	3.7	-16.0	6.4
COc1ccc(C(=O)c2sc3nc(C)cc(-c4cccs4)c3c2N)cc1OC	-82.8	.	55.2*	.	11.6	-5.4
O=C1C=CC(=O)c2c(O)c(N3CCN(CCOCCO)CC3)c(Br)c(O)c21	66.5*	.	-23.5	.	112.2*	75.6*
O=C(Cn1sc2ccccc2c1=O)NC12CC3CC(CC(C3)C1)C2	3.1	3.4	32.0	7.9	28.7	40.6*
CN(C)S(=O)(=O)c1cccc(-c2nnc(-c3ccccc3)o2)c1	16.8	16.8	50.1*	0.9	8.7	5.4
COC(=O)C1=NN(C(=O)c2cccc(Br)c2)C(O)(c2ccc(Cl)cc2)C1 (centres undefined)	-52.0	4.6	-19.1	-0.3	.	45.3*
COc1ccc(C(CNC(=O)c2ccc(OC)c(S(=O)(=O)N3CCCC3)c2)N2CCCC2)cc1 (centres undefined)	3.4	-8.0	7.5	-2.6	3.2	-3.1
O=C(NC(=S)N1CCN(c2nc(-c3ccccc3)cs2)CC1)c1cncc(Br)c1	8.4	6.9	13.6	-4.2	57.3*	38.5
C=C(C)c1cccc(C(C)(C)NC(=O)Nc2ccc(OC)cc2)c1	-3.1	-2.6	-0.4	-1.6	-4.9	6.7
O=C1c2sc3nc4ccccc4n3c2C(=O)N1c1ccccc1Cl	46.1*	-2.3	9.1	-4.6	47.4	38.4*
Cc1cc(C)c(Nc2cc(S(=O)(=O)O)c(N)c3c2C(=O)c2ccccc2C3=O)c(C)c1	2.5	.	16.7	.	54.4*	39.2*
CC1CCC(C(C)C)C(OC(=O)Cn2c(-c3ccccc3)[n+](C)c3ccccc32)C1 (centres undefined)	6.5	5.3	0.6	-3.3	2.0	-9.9
C=CCn1c(SCC(=O)N2CCOCC2)nc2c([nH]c3ccccc32)c1=O	12.1	-35.4	12.3	6.9	4.5	8.2
O=c1nc2cccc3c2=c(/c1=C(\O)c1ccccc1)c1ccccc1c3=O	10.9	26.1	1.5	0.7	52.0*	31.0
CC1=NN(C(=O)c2ccccc2)C(O)(c2ccc(Br)cc2)C1 (centres undefined)	-0.2	23.8	13.5	-4.6	54.7*	33.5
O=C(NCCc1ccc(O)c(O)c1)C1COc2ccccc2O1 (centres undefined)	-1.5	-0.6	4.0	3.0	1.4	0.0
COc1cc(C=C2C(=O)c3ccccc3C2=O)ccc1O	11.6	61.3*	5.0	-7.6	25.8	17.1
O=C(N/N=C/c1cn(-c2ccccc2)nc1-c1cccs1)c1ccncc1	3.5	-14.0	8.2	-0.1	53.3*	8.3
COc1ccc(CNC(=O)CN(Cc2ccc(F)cc2)C(=O)c2csnn2)cc1	1.3	22.0	0.2	-2.3	4.9	-1.1
CCSc1nc2ccccc2n1C(=O)/C=C\c1ccc(OC)c(OC)c1	50.8*	12.5	18.8	-6.6	24.0	18.6
COc1cc(OC)cc(C(=O)NNC(=O)CCc2nc3ccccc3c(=O)[nH]2)c1	-3.5	-4.9	6.4	-4.0	3.5	-1.6
Cc1ccc2cc(CCNS(=O)(=O)c3ccc(F)cc3)c(=O)[nH]c2c1C	43.1*	4.8	-6.6	4.1	-9.2	10.1
O=C(Oc1ccc(C(=S)N2CCOCC2)cc1Br)c1cc(Cl)ccc1Cl	10.0	1.8	53.5*	-4.5	37.5	8.4
O=C1Nc2ccccc2/C1=N/N=C/c1ccc(-c2ccc([N+](=O)[O-])cc2)o1	42.5*	.	-1.4	.	-15.2	8.1
